{"data": "Measured values of several laboratories", "target": "Calcium/calmodulin-dependent protein kinase type 1G (CAMK1G, Homo sapiens, UniProt Q96NX5)", "note": "Protocols differ between the studies behind these lines."}
{"Structure (SMILES)": "O=C(Nc1ccc(Oc2ccc(F)cc2)cc1)N1CCc2ncccc2[C@H]1c1ccc(F)cc1", "observed": "cell-free assay", "technique": "competition with immobilised ligand", "tested at": "1 µM", "remaining binding [%]": 100}
{"Structure (SMILES)": "COc1ccnn2ncc(-c3ccnc(N(C)C)n3)c12", "observed": "binding", "tested at": "1 µM", "remaining binding [%]": 100}
{"Structure (SMILES)": "COc1ccc2cc(OCC3(C(=O)O)CN(C(=O)c4ccc(F)cc4)C3)ccc2c1", "observed": "cell-free assay", "technique": "competition with immobilised ligand", "tested at": "1 µM", "remaining binding [%]": 100}
{"Structure (SMILES)": "CC1CCCN1c1nccc(-c2cnn3ncccc23)n1 (stereo not shown)", "observed": "binding", "technique": "competition with immobilised ligand", "tested at": "1 µM", "remaining binding [%]": 100}
{"Structure (SMILES)": "O=C(N1CCS(=O)(=O)CC1)N1C[C@H](c2ccc(OC(F)(F)F)cc2)C[C@H](c2nc(C3CC3)no2)C1", "observed": "cell-free assay", "technique": "competition with immobilised ligand", "tested at": "1 µM", "remaining binding [%]": 100}
{"Structure (SMILES)": "Nc1ncc2c(n1)-c1c([nH]c3ccc(C#CC4CC4)cc13)CCCC2", "observed": "binding", "technique": "competition with immobilised ligand", "tested at": "1 µM", "remaining binding [%]": 87}
{"Structure (SMILES)": "CCN1CCN(Cc2ccc(C(=O)Nc3ccc(C)c(Oc4ccc5c(c4)CC(=O)N5)c3)cc2C(F)(F)F)CC1", "observed": "binding", "technique": "competition with immobilised ligand", "tested at": "1 µM", "remaining binding [%]": 94}
{"Structure (SMILES)": "O=C(c1ccc(Nc2nccc(-c3cc4ccccc4s3)n2)cc1)N1CCC(N2CCCC2)CC1", "observed": "binding", "technique": "competition with immobilised ligand", "tested at": "1 µM", "remaining binding [%]": 72}
{"Structure (SMILES)": "N[C@@H]1CCN(c2nccc(-c3cnn4ncccc34)n2)C1", "observed": "binding", "tested at": "1 µM", "remaining binding [%]": 100}
{"Structure (SMILES)": "O=C(NC[C@@H]1[C@H]2CN(C(=O)OCc3cc(C(F)(F)F)cc(C(F)(F)F)c3)C[C@@H]12)c1ccc2[nH]nnc2c1", "observed": "cell-free assay", "technique": "competition with immobilised ligand", "tested at": "1 µM", "remaining binding [%]": 100}
{"Structure (SMILES)": "O=C(NCCCN1CCOCC1)c1ccc(Nc2ncc(Cl)c(-c3ccc(Cl)s3)n2)cc1", "observed": "binding", "technique": "competition with immobilised ligand", "tested at": "1 µM", "remaining binding [%]": 74}
{"Structure (SMILES)": "CN(CCCC(F)(F)F)c1nccc(-c2cnn3ncccc23)n1", "observed": "binding", "tested at": "1 µM", "remaining binding [%]": 100}
{"Structure (SMILES)": "O=C(c1ccc(Nc2ncc(Cl)c(-c3cc4ccccc4s3)n2)cc1)N1CCC(N2CCCC2)CC1", "observed": "binding", "technique": "competition with immobilised ligand", "tested at": "1 µM", "remaining binding [%]": 82}
{"Structure (SMILES)": "O=C(NCC1CCOCC1)c1n[nH]cc1NC(=O)c1c(F)cccc1F", "observed": "binding", "technique": "competition with immobilised ligand", "tested at": "1 µM", "remaining binding [%]": 96}
{"Structure (SMILES)": "CNCc1ccccc1-c1csc([C@H](C)Nc2nc(C)nc3cc(OC)c(OC)cc23)c1", "observed": "cell-free assay", "technique": "competition with immobilised ligand", "tested at": "1 µM", "remaining binding [%]": 96}
{"Structure (SMILES)": "C[C@@H]1CCN(c2nccc(-c3cnn4ncccc34)n2)C1", "observed": "binding", "tested at": "1 µM", "remaining binding [%]": 91}
{"Structure (SMILES)": "CC(=O)N1CCC(c2ccc(C(=O)NC(=N)N)cc2C(F)(F)F)CC1", "observed": "cell-free assay", "technique": "competition with immobilised ligand", "tested at": "1 µM", "remaining binding [%]": 100}
{"Structure (SMILES)": "c1cncc(-c2cccc(Nc3nccc(NC4CCCCC4)n3)c2)c1", "observed": "binding", "technique": "competition with immobilised ligand", "tested at": "10 µM", "remaining binding [%]": 81}
{"Structure (SMILES)": "CN(C)c1nccc(-c2cnc3ncccn23)n1", "observed": "binding", "tested at": "1 µM", "remaining binding [%]": 100}
{"Structure (SMILES)": "COc1cnc(Nc2cccc(S(N)(=O)=O)c2)nc1N1CCN(c2ccccc2)CC1", "observed": "binding", "technique": "competition with immobilised ligand", "tested at": "1 µM", "remaining binding [%]": 86}
{"Structure (SMILES)": "CN(c1nccc(-c2cnn3ncccc23)n1)C1CC1", "observed": "binding", "tested at": "1 µM", "remaining binding [%]": 100}
{"Structure (SMILES)": "CCC(=N\\O)/C(C)=C/c1ccc(F)cc1", "observed": "cell-free assay", "technique": "competition with immobilised ligand", "tested at": "1 µM", "remaining binding [%]": 97}
